Laboratory results taken from ChEMBL document CHEMBL4340558, “Synthesis, biological evaluation, and molecular docking study of sulfonate derivatives as nucleotide pyrophosphatase/phosphodiesterase (NPP) inhibitors” (Bioorg Med Chem, 2019).
pIC50: −log10 of the molar value.

Tests used:
[1] = molecular target: T1, Ectonucleotide pyrophosphatase/phosphodiesterase family member 1 (Homo sapiens, UniProt P22413); experiment: Inhibition of human NPP1 expressed in African green monkey COS7 cell membranes pre-incubated for 10 mins before pNP-TMP substrate addition and further incubated for 15 mins by colorimetric method
T1 sequence (P22413 whole entry): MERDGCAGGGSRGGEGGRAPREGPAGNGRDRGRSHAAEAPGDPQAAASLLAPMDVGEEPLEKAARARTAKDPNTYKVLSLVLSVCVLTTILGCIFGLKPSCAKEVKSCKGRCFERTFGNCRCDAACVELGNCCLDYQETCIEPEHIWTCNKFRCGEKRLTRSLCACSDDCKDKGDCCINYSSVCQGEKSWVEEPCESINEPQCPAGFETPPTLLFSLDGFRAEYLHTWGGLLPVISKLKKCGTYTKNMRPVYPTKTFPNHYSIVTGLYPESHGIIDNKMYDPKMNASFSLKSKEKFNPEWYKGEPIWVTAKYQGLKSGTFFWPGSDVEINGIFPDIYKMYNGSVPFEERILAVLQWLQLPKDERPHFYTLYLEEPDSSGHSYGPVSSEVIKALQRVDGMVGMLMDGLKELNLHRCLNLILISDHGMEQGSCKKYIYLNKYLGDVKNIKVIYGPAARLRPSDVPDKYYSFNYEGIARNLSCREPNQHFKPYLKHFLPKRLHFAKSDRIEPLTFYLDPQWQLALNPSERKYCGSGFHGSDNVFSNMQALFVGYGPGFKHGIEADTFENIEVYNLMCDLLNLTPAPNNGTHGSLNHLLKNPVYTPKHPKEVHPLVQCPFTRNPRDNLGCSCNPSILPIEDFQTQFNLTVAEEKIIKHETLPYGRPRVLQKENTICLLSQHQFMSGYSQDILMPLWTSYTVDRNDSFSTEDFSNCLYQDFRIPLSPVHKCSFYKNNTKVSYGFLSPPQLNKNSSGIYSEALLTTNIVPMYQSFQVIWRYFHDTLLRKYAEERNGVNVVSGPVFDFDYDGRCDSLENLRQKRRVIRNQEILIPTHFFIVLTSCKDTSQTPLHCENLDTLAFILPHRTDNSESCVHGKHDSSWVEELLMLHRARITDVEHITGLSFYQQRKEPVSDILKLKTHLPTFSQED

[2] = molecular target: T2, Ectonucleotide pyrophosphatase/phosphodiesterase family member 3 (Homo sapiens, UniProt O14638); experiment: Inhibition of human NPP3 expressed in African green monkey COS7 cell membranes pre-incubated for 10 mins before pNP-TMP substrate addition and further incubated for 15 mins by colorimetric method
T2 sequence (O14638 whole entry): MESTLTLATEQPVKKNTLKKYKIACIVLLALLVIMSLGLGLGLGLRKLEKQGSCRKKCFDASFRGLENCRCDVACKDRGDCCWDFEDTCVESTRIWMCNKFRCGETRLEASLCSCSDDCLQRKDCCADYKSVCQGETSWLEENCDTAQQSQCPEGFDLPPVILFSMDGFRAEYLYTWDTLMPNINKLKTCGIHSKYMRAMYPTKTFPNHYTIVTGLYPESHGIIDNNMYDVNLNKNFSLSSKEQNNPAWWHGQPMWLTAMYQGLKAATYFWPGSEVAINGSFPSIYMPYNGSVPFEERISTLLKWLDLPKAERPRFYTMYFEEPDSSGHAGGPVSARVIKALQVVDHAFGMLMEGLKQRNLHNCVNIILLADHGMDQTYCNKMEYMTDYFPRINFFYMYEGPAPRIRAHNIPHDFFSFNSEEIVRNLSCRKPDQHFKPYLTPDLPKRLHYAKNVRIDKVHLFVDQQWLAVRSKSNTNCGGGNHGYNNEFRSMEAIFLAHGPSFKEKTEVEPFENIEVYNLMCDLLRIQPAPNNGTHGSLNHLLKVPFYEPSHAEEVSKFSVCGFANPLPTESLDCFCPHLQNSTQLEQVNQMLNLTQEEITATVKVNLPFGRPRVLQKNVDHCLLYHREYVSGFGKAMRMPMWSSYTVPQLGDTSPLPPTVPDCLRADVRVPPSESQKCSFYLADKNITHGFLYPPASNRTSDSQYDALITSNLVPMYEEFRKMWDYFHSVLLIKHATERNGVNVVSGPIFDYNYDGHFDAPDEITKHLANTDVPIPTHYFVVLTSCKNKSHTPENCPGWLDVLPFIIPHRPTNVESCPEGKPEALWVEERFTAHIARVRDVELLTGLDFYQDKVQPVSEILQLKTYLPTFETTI

Autotaxin [3] = molecular target: T3, Autotaxin (Homo sapiens, UniProt Q13822); experiment: Inhibition of human NPP2 expressed in African green monkey COS7 cell membranes pre-incubated for 5 mins before pNP-TMP substrate addition and further incubated for 35 mins by colorimetric method relative to untreated control; design: concentration or dose not given beside the values
Summary of the method: (§1)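 Single-point screen at 100 µM test compound, added from a 1 mM stock in 10% DMSO. Buffer was 50 mM Tris-HCl, 5 mM MgCl2, 0.1 mM ZnCl2, pH 9.5, at 37 °C. pNP-TMP substrate was 400 µM for NPP1, 500 µM for NPP2, 600 µM for NPP3. Absorbance at 405 nm was read before and after substrate addition. Percent inhibition was determined in triplicate.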

Autotaxin [4] = molecular target: T3, Autotaxin; experiment: Inhibition of human NPP2 expressed in African green monkey COS7 cell membranes pre-incubated for 5 mins before pNP-TMP substrate addition and further incubated for 35 mins by colorimetric method
Summary of the method: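 Colorimetric assay in 50 mM Tris-HCl, 5 mM MgCl2, 0.1 mM ZnCl2, pH 9.5, at 37 °C. Enzyme amounts: NPP1 35 ng, NPP2 338 ng, NPP3 37 ng. Pre-read at 405 nm was taken, then pNP-TMP was added: 400 µM for NPP1, 500 µM for NPP2, 600 µM for NPP3. A second 405 nm read followed. Runs were in triplicate. IC50 came from serial dilutions by non-linear curve fitting.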

[5] = molecular target: T4, Ectonucleotide pyrophosphatase/phosphodiesterase family member 1 (Homo sapiens) (UniProt P22413); experiment: Inhibition of human NPP1 expressed in African green monkey COS7 cell membranes pre-incubated for 10 mins before pNP-TMP substrate addition and further incubated for 15 mins by colorimetric method relative to untreated control; design: concentration or dose not given beside the values; summary of the method: as §1
T4 sequence (whole entry): T1 sequence (P22413 whole entry)

[6] = molecular target: T5, Ectonucleotide pyrophosphatase/phosphodiesterase family member 3 (Homo sapiens) (UniProt O14638); experiment: Inhibition of human NPP3 expressed in African green monkey COS7 cell membranes pre-incubated for 10 mins before pNP-TMP substrate addition and further incubated for 15 mins by colorimetric method relative to untreated control; design: concentration or dose not given beside the values; summary of the method: as §1
T5 sequence (whole entry): T2 sequence (O14638 whole entry)

[7] = molecular target: T5, Ectonucleotide pyrophosphatase/phosphodiesterase family member 3 (Homo sapiens); experiment: Potency index, ratio of IC50 for suramin to IC50 for test compound for inhibition of human NPP3 expressed in African green monkey COS7 cell membranes pre-incubated for 10 mins before pNP-TMP substrate addition and further incubated for 15 mins by colorimetric method

pIC50 [1]	pIC50 [2]	inhibition (Autotaxin [3])	pIC50 (Autotaxin [4])	inhibition [5]	inhibition [6]	Ratio IC50 [7]	Structure (SMILES)
6.37	5.59	34%					O=C(Nc1ccc(OS(=O)(=O)c2ccc(C(F)(F)F)cc2)cc1)C1CCCCCC1
5.03	4.69		4.55				O=C(Nc1ccc(OS(=O)(=O)c2ccccc2)cc1)c1ccc2ccccc2c1
5.09	6.07		4.87				Cc1ccc(S(=O)(=O)Oc2ccc(NC(=O)C3CCCC3)cc2)cc1
		23%		29%	37%		CC(C)c1cc(C(C)C)c(S(=O)(=O)Oc2ccc(NC(=O)C3CCCCCC3)cc2)c(C(C)C)c1
4.93	5.97		4.62				O=C(Nc1ccc(OS(=O)(=O)c2ccccc2)cc1)C1CCCCC1
5.78	5.57	42%					CC(C)(C)c1ccc(S(=O)(=O)Oc2ccc(NC(=O)C3CCCC3)cc2)cc1
			5.61	37%	42%		O=C(Nc1ccc(OS(=O)(=O)c2cccc3cccnc23)cc1)c1ccc2ccccc2c1
		49%		40%	46%		CC(C)(C)c1ccc(S(=O)(=O)Oc2ccc(NC(=O)C3CCCCCCC3)cc2)cc1
5.02	5.56		< 4.00				O=C(Nc1ccc(OS(=O)(=O)c2ccccc2)cc1)c1ccc(Cl)cc1
5.79	6.43		5.74				CCS(=O)(=O)Oc1ccc(NC(=O)C2CCCCC2)cc1
5.95	5.40		6.18				O=C(Nc1ccc(OS(=O)(=O)c2ccc(C(F)(F)F)cc2)cc1)C1CCCC1
5.72	5.87	33%					CS(=O)(=O)Oc1ccc(NC(=O)C2CCCCC2)cc1
4.33	5.76	38%					O=C(Nc1ccc(OS(=O)(=O)c2ccccc2)cc1)C1CCCC1
6.37	6.59	24%					Cc1ccc(S(=O)(=O)Oc2ccc(NC(=O)C3CCCCCC3)cc2)cc1
5.24	5.99		5.83				O=C(Nc1ccc(OS(=O)(=O)c2ccc(F)cc2)cc1)C1CCCC1
5.83	4.87	33%					O=C(Nc1ccc(OS(=O)(=O)c2ccc(F)cc2)cc1)c1ccc2ccccc2c1
5.46	5.54	42%					CC(C)c1cc(C(C)C)c(S(=O)(=O)Oc2ccc(NC(=O)c3ccc4ccccc4c3)cc2)c(C(C)C)c1
5.74	5.82	31%					CC(C)(C)c1ccc(S(=O)(=O)Oc2ccc(NC(=O)c3ccc(Cl)cc3)cc2)cc1
4.86	5.18	28%					O=C(Nc1ccc(OS(=O)(=O)c2ccccc2)cc1)C1CCCCCC1

pIC50 [1]	pIC50 [2]	inhibition (Autotaxin [3])	pIC50 (Autotaxin [4])	inhibition [5]	inhibition [6]	Ratio IC50 [7]	Structure (SMILES)
			5.10	24%	23%		Cc1ccc(S(=O)(=O)Oc2ccc(NC(=O)c3ccc4ccccc4c3)cc2)cc1
5.84	5.79		5.11				Cc1ccc(S(=O)(=O)Oc2ccc(NC(=O)c3ccc(Cl)cc3)cc2)cc1
	6.67		6.17	29%		6	O=C(Nc1ccc(OS(=O)(=O)c2ccc(C(F)(F)F)cc2)cc1)C1CCCCCCC1
4.67	5.47		5.97				O=C(Nc1ccc(OS(=O)(=O)c2ccc(C(F)(F)F)cc2)cc1)c1ccc(Cl)cc1
5.66		38%			49%		CC(C)(C)c1ccc(S(=O)(=O)Oc2ccc(NC(=O)c3ccc4ccccc4c3)cc2)cc1
5.95	5.27	22%					O=C(Nc1ccc(OS(=O)(=O)c2ccc(C(F)(F)F)cc2)cc1)c1ccc2ccccc2c1
		27%		43%	39%		Cc1ccc(S(=O)(=O)Oc2ccc(NC(=O)C3CCCCC3)cc2)cc1
5.83	4.33		5.41				CC(C)(C)c1ccc(S(=O)(=O)Oc2ccc(NC(=O)C3CCCCCC3)cc2)cc1
		46%		30%	30%		CC(C)c1cc(C(C)C)c(S(=O)(=O)Oc2ccc(NC(=O)C3CCCCCCC3)cc2)c(C(C)C)c1
5.54			4.70		46%		O=C(Nc1ccc(OS(=O)(=O)c2ccc(F)cc2)cc1)c1ccc(Cl)cc1
			4.18	45%	47%		O=C(Nc1ccc(OS(=O)(=O)c2ccccc2)cc1)C1CCCCCCC1
	5.64		5.31	39.3%			O=C(Nc1ccc(OS(=O)(=O)c2ccc(F)cc2)cc1)C1CCCCCC1
5.46	5.62		4.58				CCCS(=O)(=O)Oc1ccc(NC(=O)C2CCCCC2)cc1
6.25	6.60	37%					O=C(Nc1ccc(OS(=O)(=O)c2ccc(F)cc2)cc1)C1CCCCC1
			4.10	43%	35%		Cc1ccc(S(=O)(=O)Oc2ccc(NC(=O)C3CCCCCCC3)cc2)cc1
5.59	6.09	39%					CC(C)(C)c1ccc(S(=O)(=O)Oc2ccc(NC(=O)C3CCCCC3)cc2)cc1
6.01	5.92	24%					CC(C)c1cc(C(C)C)c(S(=O)(=O)Oc2ccc(NC(=O)c3ccc(Cl)cc3)cc2)c(C(C)C)c1
6.41	5.75		5.80				O=C(Nc1ccc(OS(=O)(=O)c2ccc(C(F)(F)F)cc2)cc1)C1CCCCC1
